A selection: hits, their analogues and other compounds. The true share with any hit is near 1%.
thrombin 1536 – blocks human thrombin protease activity | P00734 | alpha-thrombin, Boc-VPR-AMC fluorogenic substrate cleavage | inhibition, % at 5 µM | 0.26% of 220,000 active;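 active means inhibition at or above 40%; inactive means inhibition below 40%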
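Assay system: human alpha-thrombin enzyme. Reagent: Boc-VPR-AMC substrate, 15 µM final. Compound dosing: one concentration per compound, 5 µM, with 0.2% DMSO. Incubation: room-temperature reaction. Technique: AMC fluorescence, 355/460 nm. Measure: % inhibition relative to enzyme controls and enzyme-free blanks.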
FXIIa inh – factor XIIa (human) inhibition; P00748; purified FXIIa, Boc-QGR-AMC fluorogenic substrate, 2 h; inhibition, % at 5 µM; 0.3% of 220,000 active; in the data active means inhibition above about 40%
KLK5 inh – kallikrein 5 (human) inhibition; Q9Y337; recombinant hK5, fluorogenic AMC substrate cleavage; 0.59% of 210,000 active; inhibition, % at 5 µM;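 active means inhibition of 40% or more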
FXIa inh – factor XIa (human) inhibition | P03951 | purified FXIa, Boc-Glu-Ala-Arg-AMC fluorogenic substrate | inhibition, % at 5 µM | 0.14% of 220,000 active | AID 798;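 active means inhibition of at least 40%; inactive means inhibition below 40%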;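 further: fluorescence of freed AMC excited at 355 nm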
Hits are given with their value; i = inactive; nt = no result shown.

SMILES	thrombin 1536	FXIIa inh	KLK5 inh	FXIa inh
COC(=O)c1sccc1NC(=O)/C=C/c1ccc(Cl)cc1Cl	i	i	i	i
COc1ccc2[nH]c(C(=O)O)c(CCN3C(=O)c4cccc([N+](=O)[O-])c4C3=O)c2c1	i	i	i	i
Cc1ccsc1/C=N\NC(=O)c1ccc2c(c1)OCO2	i	i	i	i
O=C(c1cnn(C(=O)c2ccc(O)cc2)c1)c1ccccc1O	i	i	42	i
CSC1=N/C(=C\c2ccc(C)o2)C(=O)S1	104	i	102	i
CCc1ccc(C2CC(c3ccccc3)n3ncnc3N2)cc1 (stereo not given)	i	i	45	i
N/C(=N\OC(=O)c1ccc(Cl)c([N+](=O)[O-])c1)c1ccccn1	i	98	i	i
COc1ccc(/C=C/S(=O)(=O)NCc2ccccc2)cc1OC	i	i	i	i
C/C(=N\Nc1ccc2nncn2n1)c1ccc(Br)s1	i	i	i	i
COc1cc(C2/C(=C(/O)c3ccc(F)cc3)C(=O)C(=O)N2CCCC(=O)O)ccc1O (stereo not given)	i	i	i	i
O=C(NCc1ccc(F)cc1)c1ccc(S(=O)(=O)Nc2cccc(C(F)(F)F)c2)cc1	i	i	49.3	i
CCN(CC)c1ccc(CN2CCC(C(=O)NCc3ccc(C)cc3)CC2)cc1	i	i	i	i
S=C(NCCCN1CCOCC1)Nc1ccc(Cl)c(Cl)c1	i	i	i	i
Cc1nc2cc(NC(=O)CCS(=O)(=O)c3ccccc3)ccc2s1	i	i	i	i
O=C(CCl)NC1(C(F)(F)F)C(=O)Nc2c1c(=O)[nH]c(=O)n2-c1ccccc1 (stereo not given)	i	i	i	i
COc1ccc(NC(=O)CCN2C(=O)c3ccncc3C2=O)cc1OC	i	i	i	i
CCCCCC(=O)Nc1ccc2ccccc2c1	i	i	124	i
Cn1c(SCC(=O)c2ccccc2)nnc1-c1cccc(N)c1	i	106	60	i
CC(C)N1C(=O)CCC1C(=O)NCc1cccs1 (stereo not given)	i	i	i	i
Cc1ccc(NC(=O)c2ccccc2N(C)S(=O)(=O)c2ccccc2)c(C)c1	i	i	i	i
Cc1oc(C(C)(C)C)cc1C(=O)Nc1ccc2c(c1)OCO2	i	i	i	i
CCS(=O)(=O)N1CCCC(c2nc(-c3cccc(OC)c3)no2)C1 (stereo not given)	i	i	40	i
CCN(CC)c1ccc(NC(=O)c2nc3nc(C)cc(C(F)F)n3n2)cc1	i	i	48	i
O=C(c1ccco1)N1CCN(C(=O)N2c3ccccc3Sc3ccccc32)CC1	104	i	43	i
CCN1CCN(c2cc(C(C)(C)C)nc3c(-c4ccccc4)c(C)nn23)CC1	i	i	47	i
SMILES	thrombin 1536	FXIIa inh	KLK5 inh	FXIa inh
NC1=NC(c2cn[nH]c2-c2cccc(F)c2)n2c(nc3ccccc32)N1 (stereo not given)	i	i	i	i
O=C(CC1Oc2ccccc2NC1=O)NCCCN1CCCC1=O (stereo not given)	i	i	53.3	i
CC1(C)C2CC=C(/C=N/NC(=O)c3ccc(O)cc3)C1C2 (stereo not given)	i	i	i	i
CC(=O)OCC(=O)Nc1cc(S(=O)(=O)N2CCCCCC2)ccc1Cl	nt	i	i	i
N#CCC(=O)Nc1ccc(C(=O)NCc2cccc(Cl)c2)cc1	i	i	i	i
CCc1nccn1C(=O)c1cnn2c(C(F)F)cc(-c3ccccc3)nc12	76	i	i	i
CC1(C)NC(=O)N(CC(O)COc2ccccc2-c2ccccc2)C1=O (stereo not given)	i	i	i	i
C/C(=N\NS(=O)(=O)c1ccc(Cl)c([N+](=O)[O-])c1)c1cc2ccccc2o1	i	i	i	i
CCc1nccn1C(=O)c1cnn2c(C(F)F)cc(-c3ccc(C)cc3)nc12	77	i	i	i
CC(=O)c1ccc2c(c1)N(C)c1ccccc1S2	i	i	40.9	i
Cc1ccc(NC(=O)c2ccc3ccccc3n2)cc1S(=O)(=O)N1CCOCC1	48	i	i	i
CC/C(=N\NC(=S)Nc1cc(C)ccc1C)c1ccc(OC(F)F)cc1	i	i	i	i
O=C1CC(Sc2ccc(Cl)cc2)C(=O)N1c1ccc2c(c1)OCCO2 (stereo not given)	i	i	53	44
O=C(NCc1ccccc1F)c1ccc(S(=O)(=O)Nc2cccc(C(F)(F)F)c2)cc1	i	i	i	i
C=CCN=C(NC#N)SC	i	i	i	i
COc1ccc(-c2[nH]ncc2-c2ccc3c(c2)OCCO3)c(O)c1	101	i	49	i
CC(=O)Nc1ccc(NS(=O)(=O)c2ccc(C)cc2)cc1[N+](=O)[O-]	i	i	47	i
Cc1cccc(CN2CCN(CC(=O)N3CCCC3)C2=O)c1	i	i	i	42.9

Bioassay records: PubChem, PCMD
